High-throughput results deposited in PubChem BioAssay by Broad Institute.
Rows were chosen to be rich in hits. Some 2.1% of all compounds tested hit in one or more screens of this group.
PAX8 reporter: lowers PAX8-driven luciferase in RMG-I cells | 360,000 compounds, 1.2% hits | RMG-I TPO-luciferase reporter, SteadyGlo, 24 h | AID 652154 | inhibition, % at 12.6 µM;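 active means mean replicate inhibition at least 60% with every replicate also reaching 60%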;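 further: luciferase light reporting Pax8 driven TPO promoter activity; plate controls were median of neutral control wells for no effect and mitoxantrone controls for full effect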
FN deposition inh: fibronectin deposition inhibition | AH1F fibroblasts, Alexa488-fibronectin deposition fluorescence, overnight | inhibition, % at 12.6 µM | 350,000 compounds, 0.086% hits | AID 743247;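 active means mean inhibition across replicates of 30% or more, regardless of how many single replicates reach that level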;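 further: positive control wells lacked labelled fibronectin entirely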
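Material: AH1F fibroblast monolayer depositing Alexa488-labelled fibronectin into matrix | Input: 10000 AH1F cells/well | Medium: DMEM plus 2% serum, read in PBS | Reagent: Alexa488-fibronectin, 24 nM final in well | Compound dosing: One dose per compound, pinned | Schedule: 1 h adhesion, overnight exposure | Measured by: Fluorescence at 485 nm excitation, 525 nm emission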
aSyn 5UTR inh: 5' untranslated region of α-synuclein, MLPCN primary screen; 300,000 compounds, 0.82% hits; inhibition, % (tested at 7.5 µM); alpha-synuclein 5'UTR reporter, inhibitor activity; in the data active means inhibition above about 60%;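 further: H4 neuroglioblastoma cells stably carrying SNCA 5'UTR luciferase fusion; 0% = DMSO wells and 100% = positive control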
EWS-Fli inh: inhibitors of EWS/Fli oncoprotein transcriptional activity | inhibition, % at 12.6 µM | A673 NR0B1-luciferase reporter, viability-normalised | 350,000 compounds, 0.67% hits;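 active means mean inhibition of at least 50% after viability correction, with every replicate also passing that limit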;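 further: firefly luciferase signal divided by Alamar Blue viability fluorescence both relative to DMSO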
LMP1 NFkB inh: Epstein-Barr LMP1 NF-kappaB reporter inhibition; AID 504558; 350,000 compounds, 0.69% hits; inhibition, % at 12.5 µM; LMP1-induced NF-kappaB luciferase reporter cells, luminescence; in the data active means inhibition above about 41%;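 further: 0% = neutral control wells and 100% = reference inhibitor control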
Shn3 3UTR inh: Schnurri-3 reporter inhibition in Clone20 osteoblasts | Clone20 osteoblast Shn3 3'UTR firefly luciferase, 24 h | inhibition, % at 12.5 µM | 360,000 compounds, 0.52% hits | AID 588674;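 active means mean inhibition of at least 75% with every replicate also reaching 75%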;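 further: 0% = median of neutral control wells and 100% = pilot-screen positive control compound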
* marks the source's active call; other numbers are inactive results.

Screening C[C@H](CO)N1C[C@H](C)[C@H](CN(C)Cc2ccc(C(F)(F)F)cc2)OCCCC[C@H](C)Oc2ccc(NS(=O)(=O)c3ccc(F)cc3)cc2C1=O returned PAX8 reporter 106*, FN deposition inh 6 and EWS-Fli inh 73*.
`Nc1nc2ccccc2n1C(=O)c1ccccc1` gave PAX8 reporter 6, FN deposition inh 1, aSyn 5UTR inh 25, EWS-Fli inh 61*, LMP1 NFkB inh inconclusive and Shn3 3UTR inh 9.
`C[C@H]1CN([C@@H](C)CO)S(=O)(=O)c2ccc(-c3ccc(C#N)cc3)cc2O[C@@H]1CN(C)Cc1ccccn1` gave PAX8 reporter inconclusive and EWS-Fli inh 67*.
`CNC(=O)C[C@H]1CC[C@@H]2[C@H](COc3ccc(NC(=O)c4ccc(F)c(F)c4)cc3C(=O)N2C)O1` gave PAX8 reporter -10, FN deposition inh -7 and EWS-Fli inh -2.
CC(=O)c1ccc(NC(=O)c2cnn3ccccc23)cc1 was read as PAX8 reporter 34, FN deposition inh 1, aSyn 5UTR inh 79*, EWS-Fli inh 69*, LMP1 NFkB inh 35 and Shn3 3UTR inh 80.
Screening CN1c2ccc(-c3cccc(C#N)c3)cc2[C@@H]2[C@@H](CCN2C(=O)C2CCCCC2)[C@@H]1CO returned PAX8 reporter 43, FN deposition inh -26 and EWS-Fli inh 0.
Screening C[C@@H]1CN([C@@H](C)CO)C(=O)c2cc(NC(=O)Nc3ccc4c(c3)OCO4)ccc2O[C@@H](C)CCCCO[C@H]1CN(C)Cc1ccc(C(F)(F)F)cc1 returned PAX8 reporter 61* and EWS-Fli inh 10.
COC(=O)C1=C(C(=O)OC)[C@]2([C@H]3CCCCN[C@@H](Cc4ccccc4)C(=O)N3Cc3ccccc3)C=C[C@H]1O2 was read as PAX8 reporter 74*, FN deposition inh -32, EWS-Fli inh 19, LMP1 NFkB inh 17 and Shn3 3UTR inh 66.
For COc1ccccc1C#Cc1ccc([C@H]2[C@@H](C#N)N(C(=O)C3CCC3)[C@@H]2CO)cc1 the results were PAX8 reporter 4, FN deposition inh 10 and EWS-Fli inh -1.
`O=C(N/N=C/c1cc(Br)c(O)c(Br)c1O)c1cccnc1` gave PAX8 reporter 26, FN deposition inh -1, aSyn 5UTR inh 26, EWS-Fli inh 5, LMP1 NFkB inh 5 and Shn3 3UTR inh 30.
O=C(C[C@H]1C[C@@H]2c3cc(NC(=O)CC4CC4)ccc3O[C@@H]2[C@H](CO)O1)NCc1cccc(F)c1 was read as FN deposition inh -10 and EWS-Fli inh 1.
`COc1cc2c(c(OC)c1OC)-c1ccc(N(C)CC(OC)OC)c(=O)cc1[C@@H](NC(C)=O)CC2` gave PAX8 reporter 99*, FN deposition inh -11, aSyn 5UTR inh 84*, EWS-Fli inh 60*, LMP1 NFkB inh -11 and Shn3 3UTR inh -30.
For Nc1nc(NCC2CCCO2)nc(NCC2CCCO2)c1[N+](=O)[O-] (stereo unspecified) the results were PAX8 reporter -4, aSyn 5UTR inh 22, LMP1 NFkB inh -3 and Shn3 3UTR inh -20.
`C[C@H]1CCCCO[C@@H](CN(C)S(=O)(=O)c2ccccc2)[C@@H](C)CN([C@@H](C)CO)C(=O)c2cc(NS(C)(=O)=O)ccc2O1` gave PAX8 reporter -3 and EWS-Fli inh 2.
For COc1ccc(/C(CC2OC(=O)c3ccccc32)=N\NC(N)=O)cc1 (stereo unspecified) the results were PAX8 reporter -11, FN deposition inh 9, aSyn 5UTR inh 6, EWS-Fli inh -1, LMP1 NFkB inh 65* and Shn3 3UTR inh -36.
For CCOC(=O)c1sc(=S)n(C)c1NC(=O)c1ccccc1Cl the results were PAX8 reporter 76*, FN deposition inh -2, aSyn 5UTR inh -6, EWS-Fli inh -2, LMP1 NFkB inh 4 and Shn3 3UTR inh 14.
Screening COCC(=O)N(C)C[C@@H]1Oc2cc(-c3ccc(F)cc3)ccc2S(=O)(=O)N([C@@H](C)CO)C[C@H]1C returned FN deposition inh -5 and EWS-Fli inh -18.
For Cc1ccccc1C(=O)N1CCC(C(=O)N2CCN(c3ncccn3)CC2)CC1 the results were PAX8 reporter -2, FN deposition inh 4, EWS-Fli inh 3, LMP1 NFkB inh 8 and Shn3 3UTR inh 7.
CCC(=O)Nc1nc2ccccc2n1CCN1CCOCC1 was read as aSyn 5UTR inh -31, LMP1 NFkB inh 6 and Shn3 3UTR inh -20.
Screening COc1cccc(-c2cnc3c(c2)C(=O)N([C@@H](C)CO)C[C@@H](C)[C@@H](CN(C)Cc2ccc(F)cc2)O3)c1 returned EWS-Fli inh 1.
CN1CCN(c2ccc([N+](=O)[O-])cc2C(=O)c2ccc(Br)cc2)CC1 was read as PAX8 reporter 28, FN deposition inh 3, aSyn 5UTR inh 67*, LMP1 NFkB inh -2 and Shn3 3UTR inh 30.
`CCn1c(O)c(/C=C2\C=NN=C2c2ccccc2)sc1=S` gave PAX8 reporter 8, FN deposition inh -3, aSyn 5UTR inh 67*, EWS-Fli inh -3, LMP1 NFkB inh -6 and Shn3 3UTR inh -5.
COc1ccc(OCc2n(CC(=O)OC3CC(C)CCC3C(C)C)c3ccccc3[n+]2C)cc1 (stereo unspecified) was read as PAX8 reporter 99*, FN deposition inh 8, aSyn 5UTR inh 30, EWS-Fli inh 53*, LMP1 NFkB inh 2 and Shn3 3UTR inh -3.
CC1=CC(=C2C(=O)c3ccccc3C2=O)C=C(C)N1C was read as aSyn 5UTR inh -132, LMP1 NFkB inh -18 and Shn3 3UTR inh -99.
`COc1ccc(C2c3cc4c(cc3OC(N3CCOCC3)C2C)OCO4)c(OC)c1` (stereo unspecified) gave PAX8 reporter 37, FN deposition inh 3, EWS-Fli inh 60*, LMP1 NFkB inh 1 and Shn3 3UTR inh 67.
Screening CCCCCCN(C(=O)CCCCCN1C(=O)NC(c2ccc(-c3ccccc3)cc2)C(C(=O)OCc2ccccc2)=C1C)C(C(=O)NCCCC)C1CCCCC1 (stereo unspecified) returned PAX8 reporter -6, FN deposition inh 0, aSyn 5UTR inh 5 and EWS-Fli inh 0.
Screening CNC(=O)C[C@@H]1CC[C@H]2[C@H](COc3ccc(NC(=O)Nc4ccccc4F)cc3C(=O)N2C)O1 returned PAX8 reporter -2, FN deposition inh -19 and EWS-Fli inh -1.
Screening CCCc1cn(CC[C@@H]2CC[C@@H](NC(=O)C3CCCC3)[C@@H](CO)O2)nn1 returned PAX8 reporter 2, FN deposition inh -4 and EWS-Fli inh 7.
For C[C@@H]1CCCCO[C@H](CN(C)C(=O)Nc2ccc(C(F)(F)F)cc2)[C@H](C)CN([C@@H](C)CO)C(=O)c2cc(NC(=O)Nc3ccccc3)ccc2O1 the results were PAX8 reporter 3, FN deposition inh -2 and EWS-Fli inh -10.
`COc1nc(Nc2nc3ccccc3c(=O)[nH]2)nc2ccc(C)cc12` gave PAX8 reporter 76*, FN deposition inh 6, aSyn 5UTR inh 90*, EWS-Fli inh 35, LMP1 NFkB inh 50* and Shn3 3UTR inh 52.
Screening C/C=C/c1cccc(-c2nc(C(=O)N(C)C)cc3c2[C@@H](CCO)N([S@](=O)C(C)(C)C)C3)c1 returned FN deposition inh -4 and EWS-Fli inh -6.
C[C@@H]1CN([C@@H](C)CO)C(=O)CCCn2cc(nn2)CO[C@@H]1CN(C)C(=O)NC1CCCC1 was read as FN deposition inh -8 and EWS-Fli inh 5.
